Experimental data as given in publication PMC3141282 (Hypertension, 2011).

Key:
[1] = tested on: HEK 293T cells transfected with the empty vector; assay: [125I]Ang-; type: binding, Human
[2] = tested on: HEK 293T cells transfected with the empty vector (mock); assay: [3H]arachidonic acid; type: cell-based, Human; settings: Ang-(1-7) during 15 min, 37 °C
Summary of the method: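 They were washed with DMEM containing 2% BSA, then exposed to test peptide at 37 °C for the stated times. Supernatant radioactivity was counted, and total cellular radioactivity came from cells solubilized in 1 mol/L NaOH. Fractional release (% of total) was expressed as percent of unstimulated control (100%), mean ± SEM.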

[3] = tested on: rabbit aortic smooth muscle cells; settings: cited from earlier work
rat renal cortex = settings: cited from earlier work
[4] = tested on: endothelial progenitor cells; settings: cells from sham or infarcted rodents; cited from earlier work
megalin = settings: scavenger receptor megalin; cited from earlier work

Q: Which “Ang-(1-7) binding” value ([1]; 0.5 nmol/L [125I]Ang-(1-7), 4°C, 60 min) does the source give for Angiotensin-(1-7) [Ang-(1-7)] here?
A: undetectable

Q: And the total binding ([1]; 0.5 nmol/L [125I]Ang-(1-7), 4°C, 60 min, mean ± SEM)?
A: 480±68 cpm

Q: And the nonspecific binding ([1]; in the presence of 10 μmol/L unlabeled Ang-(1-7), mean ± SEM)?
A: 395±87 cpm

Q: And the “[3H]AA release, mock cells” value [2]?
A: no changes in [^3H]AA release

Q: What about the “Ang-(1-7) response in releasing AA from tissue lipids and stimulating 6-keto-prostaglandin F1α production” value [3] of the same substance?
A: decrease in Ang-(1-7) response

Q: And the “Ang-(1-7) response, phosphatidylcholine biosynthesis” value (rat renal cortex)?
A: decrease in Ang-(1-7) response

Q: What about the “Ang-(1-7)-induced proliferation of endothelial progenitor cells, responsiveness” value [4] of the same substance?
A: attenuation in responsiveness

Q: And the “binding and internalization by megalin” value (megalin)?
A: binds and internalizes Ang-(1-7)
